In brackets after ≈: the same amount, converted by molar mass.
Legend:
Format in all cases: functional
Aspergillus fumigatus [1] = assay: Antimicrobial activity against Aspergillus fumigatus isolate 24 by oxygen consumption method
In short: (§1)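 Conidial suspension in RPMI 1640 broth, 1.5 ml, with two drug concentrations (0.25 and 2 μg/ml). Tubes agitated 12 h at 37°C in a biological oxygen monitor. Available oxygen monitored continuously and quantified to assign the MIC.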

Aspergillus fumigatus [2] = assay: Antimicrobial activity against Aspergillus fumigatus isolate 29 after 24 hrs by Etest; details: isolate 29, 24 h
In short: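 Etest strips on RPMI 1640 agar with 2% glucose, pH 7.0, run per manufacturer's instructions. Incubated at 35°C; MIC read at 24 h.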

Aspergillus fumigatus [3] = assay: Antimicrobial activity against Aspergillus fumigatus isolate 8 after 24 hrs by Etest; details: isolate 8, 24 h
Aspergillus fumigatus [4] = assay: Antimicrobial activity against Aspergillus fumigatus isolate 15 after 24 hrs by Etest; details: isolate 15, 24 h
In short: (§2)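 Posaconazole Etest strips placed on RPMI 1640 agar with 2% glucose, pH 7.0, and run per the strip maker's instructions. Incubation at 35°C, with the MIC read at 24 h and at 48 h.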

Aspergillus fumigatus [5] = assay: Antimicrobial activity against Aspergillus fumigatus isolate 42 after 48 hrs by Etest; details: isolate 42, 48 h
In short: (§3)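 Posaconazole Etest strips on RPMI 1640 agar with 2% glucose, pH 7.0, run per the strip maker's instructions. Incubated at 35°C. MIC read at 24 h and at 48 h, matching the time in each line.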

Aspergillus fumigatus [6] = assay: Antimicrobial activity against Aspergillus fumigatus isolate 10 by CLSI M38-A2 broth microdilution method
In short: (§4)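 Posaconazole broth microdilution follows CLSI M38-A2. The MIC is the lowest concentration with no visible growth at 48 h. Candida parapsilosis ATCC 22019 and Candida krusei ATCC 6258 were included as QC strains in every run.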

Aspergillus fumigatus [7] = assay: Antimicrobial activity against Aspergillus fumigatus isolate 27 by oxygen consumption method; in short: as §1
Aspergillus fumigatus [8] = assay: Antimicrobial activity against Aspergillus fumigatus isolate 26 by oxygen consumption method; in short: as §1
Aspergillus fumigatus [9] = assay: Antimicrobial activity against Aspergillus fumigatus isolate 19 after 24 hrs by Etest; details: isolate 19, 24 h; in short: as §2
Aspergillus fumigatus [10] = assay: Antimicrobial activity against Aspergillus fumigatus isolate 50 by CLSI M38-A2 broth microdilution method
Aspergillus fumigatus [11] = assay: Antimicrobial activity against Aspergillus fumigatus isolate 15 after 48 hrs by Etest; details: isolate 15, 48 h; in short: as §2
Aspergillus fumigatus [12] = assay: Antimicrobial activity against Aspergillus fumigatus isolate 42 by oxygen consumption method
In short: (§5)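 Conidial suspension in RPMI 1640 broth, tested at two posaconazole levels (0.25 and 2 μg/ml). Agitated for 12 h at 37°C in a biological oxygen monitor. MIC derived from continuous monitoring and quantification of the available oxygen.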

Aspergillus fumigatus [13] = assay: Antimicrobial activity against Aspergillus fumigatus isolate 2 by oxygen consumption method
In short: (§6)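 Conidial suspension in RPMI 1640 broth with posaconazole at 0.25 and 2 μg/ml. Tubes agitated 12 h at 37°C in a biological oxygen monitor. Available oxygen was monitored continuously, and the MIC was assigned from the oxygen quantification.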

Aspergillus fumigatus [14] = assay: Antimicrobial activity against Aspergillus fumigatus isolate 6 after 24 hrs by Etest; details: isolate 6, 24 h
Aspergillus fumigatus [15] = assay: Antimicrobial activity against Aspergillus fumigatus isolate 1 by oxygen consumption method; in short: as §6
Aspergillus fumigatus [16] = assay: Antimicrobial activity against Aspergillus fumigatus isolate 36 after 48 hrs by Etest; details: isolate 36, 48 h; in short: as §3
Aspergillus fumigatus [17] = assay: Antimicrobial activity against Aspergillus fumigatus isolate 2 after 24 hrs by Etest; details: isolate 2, 24 h; in short: as §2
Aspergillus fumigatus [18] = assay: Antimicrobial activity against Aspergillus fumigatus isolate 14 by oxygen consumption method; in short: as §6
Aspergillus fumigatus [19] = assay: Antimicrobial activity against Aspergillus fumigatus isolate 11 by oxygen consumption method; in short: as §6
Aspergillus fumigatus [20] = assay: Antimicrobial activity against Aspergillus fumigatus isolate 19 by oxygen consumption method; in short: as §6
Aspergillus fumigatus [21] = assay: Antimicrobial activity against Aspergillus fumigatus isolate 22 by CLSI M38-A2 broth microdilution method
In short: (§7)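 Reference broth microdilution per CLSI M38-A2. MIC read as absence of visible growth at 48 h. C. parapsilosis ATCC 22019 and C. krusei ATCC 6258 QC strains run in each test session.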

Aspergillus fumigatus [22] = assay: Antimicrobial activity against Aspergillus fumigatus isolate 15 by CLSI M38-A2 broth microdilution method; in short: as §4
Aspergillus fumigatus [23] = assay: Antimicrobial activity against Aspergillus fumigatus isolate 50 by oxygen consumption method
Aspergillus fumigatus [24] = assay: Antimicrobial activity against Aspergillus fumigatus isolate 13 after 48 hrs by Etest; details: isolate 13, 48 h; in short: as §2
Aspergillus fumigatus [25] = assay: Antimicrobial activity against Aspergillus fumigatus isolate 40 by oxygen consumption method; in short: as §5
Aspergillus fumigatus [26] = assay: Antimicrobial activity against Aspergillus fumigatus isolate 37 after 24 hrs by Etest; details: isolate 37, 24 h; in short: as §3
Aspergillus fumigatus [27] = assay: Antimicrobial activity against Aspergillus fumigatus isolate 3 by oxygen consumption method; in short: as §1
Aspergillus fumigatus [28] = assay: Antimicrobial activity against Aspergillus fumigatus isolate 30 by CLSI M38-A2 broth microdilution method; in short: as §7
Aspergillus fumigatus [29] = assay: Antimicrobial activity against Aspergillus fumigatus isolate 26 after 48 hrs by Etest; details: isolate 26, 48 h
In short: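 Etest strips on RPMI 1640 agar with 2% glucose, pH 7.0, run per manufacturer's instructions. Incubated at 35°C; MIC read at 48 h.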

Aspergillus fumigatus [30] = assay: Antimicrobial activity against Aspergillus fumigatus isolate 37 after 48 hrs by Etest; details: isolate 37, 48 h; in short: as §3
Aspergillus fumigatus [31] = assay: Antimicrobial activity against Aspergillus fumigatus isolate 44 by oxygen consumption method
Aspergillus fumigatus [32] = assay: Antimicrobial activity against Aspergillus fumigatus isolate 4 by oxygen consumption method; in short: as §5
Aspergillus fumigatus [33] = assay: Antimicrobial activity against Aspergillus fumigatus isolate 15 by oxygen consumption method; in short: as §6
Aspergillus fumigatus [34] = assay: Antimicrobial activity against Aspergillus fumigatus isolate 35 by oxygen consumption method; in short: as §5
Aspergillus fumigatus [35] = assay: Antimicrobial activity against Aspergillus fumigatus isolate 17 after 48 hrs by Etest; details: isolate 17, 48 h; in short: as §2
Aspergillus fumigatus [36] = assay: Antimicrobial activity against Aspergillus fumigatus isolate 5 after 24 hrs by Etest; details: isolate 5, 24 h
Aspergillus fumigatus [37] = assay: Antimicrobial activity against Aspergillus fumigatus isolate 32 after 48 hrs by Etest; details: isolate 32, 48 h; in short: as §3
Aspergillus fumigatus [38] = assay: Antimicrobial activity against Aspergillus fumigatus isolate 14 by CLSI M38-A2 broth microdilution method; in short: as §4
Aspergillus fumigatus [39] = assay: Antimicrobial activity against Aspergillus fumigatus isolate 33 after 48 hrs by Etest; details: isolate 33, 48 h; in short: as §3
Aspergillus fumigatus [40] = assay: Antimicrobial activity against Aspergillus fumigatus isolate 38 by oxygen consumption method; in short: as §5
Aspergillus fumigatus [41] = assay: Antimicrobial activity against Aspergillus fumigatus isolate 35 after 48 hrs by Etest; details: isolate 35, 48 h; in short: as §3
Aspergillus fumigatus [42] = assay: Antimicrobial activity against Aspergillus fumigatus isolate 7 after 48 hrs by Etest; details: isolate 7, 48 h
Aspergillus fumigatus [43] = assay: Antimicrobial activity against Aspergillus fumigatus isolate 20 after 48 hrs by Etest; details: isolate 20, 48 h; in short: as §2
Aspergillus fumigatus [44] = assay: Antimicrobial activity against Aspergillus fumigatus isolate 36 after 24 hrs by Etest; details: isolate 36, 24 h; in short: as §3
Aspergillus fumigatus [45] = assay: Antimicrobial activity against Aspergillus fumigatus isolate 47 after 24 hrs by Etest; details: isolate 47, 24 h
Aspergillus fumigatus [46] = assay: Antimicrobial activity against Aspergillus fumigatus isolate 11 after 48 hrs by Etest; details: isolate 11, 48 h; in short: as §2
Aspergillus fumigatus [47] = assay: Antimicrobial activity against Aspergillus fumigatus isolate 9 by oxygen consumption method
Aspergillus fumigatus [48] = assay: Antimicrobial activity against Aspergillus fumigatus isolate 29 by oxygen consumption method; in short: as §1

In the case of CC[C@@H]([C@H](C)O)n1ncn(-c2ccc(N3CCN(c4ccc(OC[C@@H]5CO[C@@](Cn6cncn6)(c6ccc(F)cc6F)C5)cc4)CC3)cc2)c1=O [POSACONAZOLE], the MIC (Aspergillus fumigatus [1]) is reported as no more than 0.25 µg/mL, the MIC (Aspergillus fumigatus [2]) is reported as 0.25 µg/mL (≈ 0.357 µM) and the MIC (Aspergillus fumigatus [3]) is reported as 0.25 µg/mL (≈ 0.357 µM). For the same compound, the MIC (Aspergillus fumigatus [4]) was 0.06 µg/mL (≈ 0.0856 µM), the MIC (Aspergillus fumigatus [5]) was 0.125 µg/mL (≈ 0.178 µM) and the MIC (Aspergillus fumigatus [6]) was 0.25 µg/mL (≈ 0.357 µM). For the same compound, the MIC (Aspergillus fumigatus [7]) was no less than 0.5 µg/mL, the MIC (Aspergillus fumigatus [8]) was no less than 0.5 µg/mL and the MIC (Aspergillus fumigatus [9]) was 0.125 µg/mL (≈ 0.178 µM). For the same compound, the MIC (Aspergillus fumigatus [10]) was 0.125 µg/mL (≈ 0.178 µM), the MIC (Aspergillus fumigatus [11]) was 0.06 µg/mL (≈ 0.0856 µM) and the MIC (Aspergillus fumigatus [12]) was no more than 0.25 µg/mL. It also gave an MIC (Aspergillus fumigatus [13]) of no less than 0.5 µg/mL, an MIC (Aspergillus fumigatus [14]) of 1 µg/mL (≈ 1.43 µM) and an MIC (Aspergillus fumigatus [15]) of no less than 0.5 µg/mL. It also gave an MIC (Aspergillus fumigatus [16]) of 0.06 µg/mL (≈ 0.0856 µM), an MIC (Aspergillus fumigatus [17]) of 0.5 µg/mL (≈ 0.713 µM) and an MIC (Aspergillus fumigatus [18]) of no more than 0.25 µg/mL. The MIC (Aspergillus fumigatus [19]) was no more than 0.25 µg/mL, the MIC (Aspergillus fumigatus [20]) was no less than 0.5 µg/mL and the MIC (Aspergillus fumigatus [21]) was 0.125 µg/mL (≈ 0.178 µM). For the same compound, the MIC (Aspergillus fumigatus [22]) was 0.06 µg/mL (≈ 0.0856 µM), the MIC (Aspergillus fumigatus [23]) was no more than 0.25 µg/mL and the MIC (Aspergillus fumigatus [24]) was 0.25 µg/mL (≈ 0.357 µM). It also gave an MIC (Aspergillus fumigatus [25]) of no more than 0.25 µg/mL, an MIC (Aspergillus fumigatus [26]) of 0.05 µg/mL (≈ 0.0713 µM) and an MIC (Aspergillus fumigatus [27]) of no less than 0.5 µg/mL. For the same compound, the MIC (Aspergillus fumigatus [28]) was 0.125 µg/mL (≈ 0.178 µM), the MIC (Aspergillus fumigatus [29]) was 0.25 µg/mL (≈ 0.357 µM) and the MIC (Aspergillus fumigatus [30]) was 0.125 µg/mL (≈ 0.178 µM). For the same compound, the MIC (Aspergillus fumigatus [31]) was no more than 0.25 µg/mL, the MIC (Aspergillus fumigatus [32]) was no less than 0.5 µg/mL and the MIC (Aspergillus fumigatus [33]) was no more than 0.25 µg/mL. For the same compound, the MIC (Aspergillus fumigatus [34]) was no more than 0.25 µg/mL, the MIC (Aspergillus fumigatus [35]) was 0.25 µg/mL (≈ 0.357 µM) and the MIC (Aspergillus fumigatus [36]) was 4 µg/mL (≈ 5.71 µM). The MIC (Aspergillus fumigatus [37]) was 0.25 µg/mL (≈ 0.357 µM), the MIC (Aspergillus fumigatus [38]) was 0.125 µg/mL (≈ 0.178 µM) and the MIC (Aspergillus fumigatus [39]) was 0.25 µg/mL (≈ 0.357 µM). It also gave an MIC (Aspergillus fumigatus [40]) of no more than 0.25 µg/mL, an MIC (Aspergillus fumigatus [41]) of 0.25 µg/mL (≈ 0.357 µM) and an MIC (Aspergillus fumigatus [42]) of 0.25 µg/mL (≈ 0.357 µM). For the same compound, the MIC (Aspergillus fumigatus [43]) was 0.25 µg/mL (≈ 0.357 µM), the MIC (Aspergillus fumigatus [44]) was 0.06 µg/mL (≈ 0.0856 µM) and the MIC (Aspergillus fumigatus [45]) was no more than 0.03 µg/mL. The MIC (Aspergillus fumigatus [46]) was 0.25 µg/mL (≈ 0.357 µM), the MIC (Aspergillus fumigatus [47]) was no more than 0.25 µg/mL and the MIC (Aspergillus fumigatus [48]) was no more than 0.25 µg/mL.

Source: ChEMBL document CHEMBL1649256, “Comparison of assessment of oxygen consumption, Etest, and CLSI M38-A2 broth microdilution methods for evaluation of the susceptibility of Aspergillus fumigatus to posaconazole” (2009)
